Tests used:
MDA-MB-435 = experiment: Antiproliferative activity against human MDA-MB-435 cells after 72 hrs; assay type: functional, cell-based; details: MDA-MB-435, 72 h
Procedure, shortened: (§1)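 Cells were seeded at 5 × 10³ per well and cultured for 24 h. Test compound in DMSO (under 0.1%) was then added for 72 h. Resazurin was added for 2 h, and fluorescence was read at ex 560 nm / em 590 nm. IC50 was taken as the concentration giving a 50% fall in fluorescence versus untreated cells. Runs were done in triplicate.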

B16-F10 = experiment: Antiproliferative activity against mouse B16F10 cells after 72 hrs; assay type: functional, cell-based; details: B16-F10, 72 h; procedure, shortened: as §1
KB = experiment: Cytotoxicity against human KB cells after 72 hrs; assay type: functional, cell-based
Procedure, shortened: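 KB cells in EMEM (4.5 g/L glucose, 10% FCS, 1% glutamine) seeded 5 × 10³/well, dosed after 24 h with compound in DMSO (<0.1%). 72 h exposure, then resazurin 2 h; fluorescence ex 560/em 590 nm. IC50 = 50% fluorescence decrease versus untreated; triplicate.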

[1] = Antitumor activity against human U87 tumor transplanted in chick chorio-allantoic membrane assessed as reduction of tumor volume at 10 uM after 4 days; assay type: functional, U-87MG ATCC; set-up: scale not given: the % may be the effect or the level left
Procedure, shortened: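 U87 glioma cells (5 × 10⁶ in 20 µL medium) grafted on chick CAM on embryonic day 10; size-matched tumors grouped on day 2. 20 µL drug at 10 µM applied locally once daily, days 3–6 of tumor growth; controls got solvent. Volume V = 4/3πr³ from length and width, six tumors per group.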

MDA-MB-231 = experiment: Antiproliferative activity against human MDA-MB-231 cells after 72 hrs; assay type: functional, cell-based; details: MDA-MB-231, 72 h; procedure, shortened: as §1
HCT-116 = experiment: Antiproliferative activity against human HCT116 cells after 72 hrs; assay type: functional, cell-based; details: HCT-116, 72 h; procedure, shortened: as §1
[2] = Inhibition of sheep brain tubulin polymerization; set-up: species or system Ovis aries
Procedure, shortened: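 Sheep brain tubulin (about 2–3 mg/mL), purified by two assembly–disassembly cycles, in 0.1 M MES, 0.5 mM MgCl₂, 1 mM EGTA, 1 mM GTP, pH 6.6. Assembly followed by turbidity at 350 nm, 37 °C.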

SMILES: COc1cc2c(c(OC)c1OC)-c1ccc(OC)c(=O)cc1[C@@H](NC(C)=O)CC2 [COLCHICINE]
- IC50 (MDA-MB-435): 0.04 µM
- IC50 (B16-F10): 0.029 µM
- IC50 (KB): 0.02 µM
- Activity [1]: 50%
- IC50 (MDA-MB-231): 0.07 µM
- IC50 (HCT-116): 0.04 µM

SMILES: CC1NCc2[nH]c3ccccc3c2-c2ccccc21 (racemic)
- IC50 (KB): 12 µM

SMILES: CCCCC1NC(=O)c2[nH]c3ccccc3c2-c2ccccc21 (racemic)
- IC50 [2]: 1 µM
- IC50 (KB): 0.035 µM

SMILES: CC[C@H]1NC(=O)c2[nH]c3ccccc3c2-c2ccccc21
- IC50 [2]: 1.8 µM
- IC50 (KB): 0.035 µM

SMILES: CC1NC(=O)c2c(c3ccccc3n2C)-c2ccccc21 (racemic)
- IC50 (KB): 7 µM

SMILES: C[C@@H]1NC(=O)c2[nH]c3ccccc3c2-c2ccccc21
- IC50 [2]: 1.9 µM
- IC50 (KB): 0.08 µM

SMILES: CC1NC(=O)c2[nH]c3ccccc3c2-c2ccccc21 (racemic)
- IC50 (KB): 0.28 µM

SMILES: CC1NC(=S)c2[nH]c3ccccc3c2-c2ccccc21 (racemic)
- IC50 (KB): 0.36 µM

SMILES: CCCC1NC(=O)c2[nH]c3ccccc3c2-c2ccccc21 (racemic)
- IC50 [2]: 2 µM
- IC50 (KB): 0.032 µM
